The source made the active and inactive calls. No cut-off for these calls is given here.
Legend:
[1] = Aqueous kinetic solubility of the compound in PBS at pH 7.4 at 250 uM incubated for 24 hrs by UPLC/MS analysis; format: physicochemical; conditions: read-out: Kinetic_solubility
Summary of the method: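 Kinetic solubility measured in phosphate-buffered saline, pH 7.4. Mean of at least two independent experiments, each run in two technical replicates.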

[2] = test system: A375 (human); assay: Inhibition of autophagy in human A375 cells expressing EGFP-LC3B assessed as accumulation of autophagosome after 24 hrs by Hoechst 33342 staining based fluorescent microscopy analysis; conditions: dose 1.25-5 µM
[3] = Tolerability in CD1 mouse assessed as reduction in body weight at 69 micromol/kg, ip administered every daily for 8 days; format: toxicity, organism-based; conditions: in vivo, 192 h, dose 69 µmol/kg, time 8 day
Summary of the method: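 Body weight tracked in female CD1 mice under three regimens: 138 μmol/kg (62 mg/kg) ip daily, assessed after 2 days; 138 μmol/kg every other day over 8 days; 69 μmol/kg (31 mg/kg) daily over 8 days.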

[4] = test system: HepG2; assay: Cytotoxicity against human HepG2 cells; format: functional
Summary of the method: (§1)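 Human cancer lines (A375, MDA-MB-231, OMM-1, UPMM-2, CAPAN-2, HepG2, HT-29, HCT116) treated up to 30 μM. CC50 derived from concentration–response viability plots. Mean ± SEM, n ≥ 6. Two-tailed unpaired t test used between compounds.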

[5] = test system: HT-29; assay: Cytotoxicity against human HT-29 cells; format: functional; summary of the method: as §1
[6] = test system: A-375; assay: Antitumor activity against human A-375 cells xenografted in NMRI-Foxn1nu mouse assessed as reduction in tumor volume at 30 mg/kg, ip administered as 3 days on and 2 days off schedule and measured after 15 days; format: functional; design: scale not given: the % may be the effect or the level left; conditions: time 15 day
Summary of the method: (§2)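 Female NMRI-Foxn1nu mice with subcutaneous A375 flank tumors, grouped by matched tumor volume. Dosing: 30 mg/kg ip or saline, 3 days daily then 2 days off. Tumors measured by digital caliper until day 15. Excised tumors then sized as (W × D × L)/2 and weighed. n = 8; Mann–Whitney two-tailed test for the excised endpoints.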

[7] = Inhibition of REV-ERBbeta (unknown origin) transcription expressed in HEK293 cells incubated for 24 hrs by gaussia luciferase based assay; format: cell-based; conditions: Homo sapiens, HEK293, 24 h
Summary of the method: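 HEK-293 cells cotransfected with REV-ERBβ and a luciferase reporter driven by two repeats of a REV-ERB response element (RevRE) consensus, then treated across a concentration range. Luciferase activity is expressed as fold of DMSO vehicle, mean ± SEM, n = 6, and EC50 is taken from the concentration-response curve. A parallel reporter carrying a mutated RevRE served as a specificity control.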

[8] = Cytotoxicity against human OMM-1 cells; format: functional; summary of the method: as §1
[9] = test system: BT-474; assay: Cytotoxicity against human BT-474 cells; format: functional
Summary of the method: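 BT-474 breast cancer cells and nontumorigenic HMECs treated 48 h with concentrations up to 30 μM. CC50 derived from concentration–response viability plots. Values >30 μM assigned when viability fell by less than 50% of vehicle at 30 μM. Mean ± SEM, n ≥ 3.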

[10] = Metabolic stability in mouse liver microsomes assessed as parent compound remaining preincubated for 15 mins followed by NADPH addition and measured after 1 hr by LC-MS/MS analysis; format: ADME, Microsome; conditions: time 75 min, read-out: Stability
Summary of the method: (§3)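 Microsomal stability assessed in mouse, human, rat or dog liver microsomes with NADPH cofactor. Half-life and percent parent remaining at 60 and 120 min reported. Mean of at least two independent experiments, each in two technical replicates.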

[11] = Metabolic stability in mouse liver microsomes assessed as half life preincubated for 15 mins followed by NADPH addition and measured after 1 to 2 hrs by LC-MS/MS analysis; format: ADME, Microsome; conditions: liver microsomes, time 75-135 min; summary of the method: as §3
[12] = Metabolic stability in mouse liver microsomes assessed as half life preincubated for 15 mins followed by UDPGA addition and measured after 2 hrs by LC-MS/MS analysis; format: ADME, Microsome; conditions: time 135 min
Summary of the method: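 Mouse and human liver microsomes incubated with UDPGA cofactor. Half-life and percent parent remaining at 120 min reported. Mean of at least two independent experiments, each in two technical replicates.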

[13] = Metabolic stability in dog liver microsomes assessed as parent compound remaining preincubated for 15 mins followed by NADPH addition and measured after 1 to 2 hrs by LC-MS/MS analysis; format: ADME, Canis lupus familiaris, Microsome; conditions: time 75-135 min; summary of the method: as §3
[14] = test system: A375 (human); assay: Inhibition of autophagy in human A375 cells expressing EGFP-LC3B assessed as increase in LC3-II protein level at 2.5 uM after 24 hrs by immunoblotting analysis
[15] = test system: BT-474; assay: Induction of apoptosis in human BT-474 cells assessed as increase in caspase activity after 24 hrs; format: functional, cell-based; conditions: dose 2.5-10 µM
Summary of the method: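 BT-474 cells treated at a range of concentrations. Apoptosis read out as caspase activity and as cleaved PARP protein by immunoblot.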

[16] = test system: A-375; assay: Antitumor activity against human A-375 cells xenografted in NMRI-Foxn1nu mouse assessed as reduction in tumor weight at 30 mg/kg, ip administered as 3 days on and 2 days off schedule and measured after 15 days; format: functional; design: scale not given: the % may be the effect or the level left; conditions: time 15 day; summary of the method: as §2
[17] = test system: MDA-MB-231; assay: Cytotoxicity against human MDA-MB-231 cells; format: functional; summary of the method: as §1
[18] = test system: BT-474; assay: Inhibition of REV-ERBbeta in REV-ERBbeta knockout human BT-474 cells assessed as induction of BMAL1 expression at 5 uM after 24 hrs by qRT-PCR analysis; format: cell-based
[19] = test system: HCT-116; assay: Cytotoxicity against human HCT-116 cells; format: functional; summary of the method: as §1
[20] = Metabolic stability in rat liver microsomes assessed as half life preincubated for 15 mins followed by NADPH addition and measured after 1 to 2 hrs by LC-MS/MS analysis; format: ADME, Microsome; conditions: liver microsomes, time 75-135 min; summary of the method: as §3
[21] = Tolerability in CD1 mouse assessed as change in body weight at 69 micromol/kg, ip administered as 3 days on and 2 days off schedule and measured after 15 days; format: toxicity, organism-based; conditions: in vivo, 360 h, dose 69 µmol/kg, time 15 day
Summary of the method: (§4)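 Female CD1 mice given 69 μmol/kg (31 mg/kg) ip, 3 days daily then 2 days off, or saline. Body weight, food intake and water intake monitored daily for 15 days. Weight expressed relative to the day before treatment (100%). Mean ± SEM, n = 3.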

[22] = Metabolic stability in human liver microsomes assessed as parent compound remaining preincubated for 15 mins followed by NADPH addition and measured after 1 hr by LC-MS/MS analysis; format: ADME, Microsome; conditions: time 75 min, read-out: Stability; summary of the method: as §3
[23] = Tolerability in CD1 mouse assessed as lethargy at 138 micromol/kg, ip; format: toxicity; conditions: in vivo, dose 138 µmol/kg
Summary of the method: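 Female CD1 mice given daily ip injections at 138 μmol/kg (62 mg/kg). Animals observed for arched backs and lethargy.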

[24] = Tolerability in CD1 mouse assessed as change in food intake at 69 micromol/kg, ip administered as 3 days on and 2 days off schedule and measured after 15 days; format: toxicity, organism-based; conditions: in vivo, 360 h, dose 69 µmol/kg, time 15 day; summary of the method: as §4
[25] = test system: A-375; assay: Antitumor activity against human A-375 cells xenografted in NMRI-Foxn1nu mouse assessed as tumor growth inhibition at 30 mg/kg, ip administered as 3 days on and 2 days off schedule and measured after 15 days; format: functional; conditions: A-375, 360 h, time 15 day, read-out: TGI; summary of the method: as §2

Fc1ccc(C2(NCc3ccc(F)c(CC4CCNCC4)c3)CCCC2)cc1
solubility kinetic at 24 h, 250 µM [1]: > 250 µM
inhibition [2]: Dose-Dependent Effect
Activity [3]: Toxic
CC50 [4]: 1490 nM
CC50 [5]: 4740 nM
Activity [6]: 60%
EC50 [7]: 3610 nM
CC50 [8]: 1140 nM
CC50 [9]: 2310 nM
remaining at 1 h [10]: 84%
half-life [11]: > 2 h
half-life [12]: > 2 h
Stability [13]: 89%
inhibition [14]: Active
Activity [15]: Dose-Dependent Effect
Activity [16]: 56%
CC50 [17]: 2970 nM
inhibition [18]: inactive
CC50 [19]: 4560 nM
half-life [20]: > 1 h
Activity [21]: Non-Toxic
remaining at 1 h [22]: 81%
Activity [23]: Non-Toxic
Activity [24]: Non-Toxic
inhibition in vivo at 30 mg/kg [25]: 55%

Source: ChEMBL document CHEMBL5344432, “Identification of a Dual Autophagy and REV-ERB Inhibitor with in Vivo Anticancer Efficacy” (J Med Chem, 2024)
